Values after ≈ are worked out from the molar mass of the structure shown. Active and inactive are the calls of the source. The rule behind the calls is not given here.
Legend:
Mucor mucedo [1] = assay: Antifungal activity against Mucor mucedo ATCC 7941 at <100 ug/ml at pH 7 after 20 h in presence of 10% beef serum
Aspergillus niger [2] = assay: Antifungal activity against Aspergillus niger ATCC 1004 at <100 ug/ml at pH 7 after 5 days in presence of 10% beef serum; assay type: functional, organism-based
Procedure, shortened: (§1)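 Agar-dilution MIC in Sabouraud dextrose agar at pH 5.6 or 7.0, with or without 10% beef serum. Plates were incubated at 28 °C for 5 days. MIC is the lowest concentration (µg/mL) giving 100% inhibition. Steps were 1 µg/mL up to 10, 2 µg/mL from 10–20, and 10 µg/mL from 20–100; 100 µg/mL was the top level, and no inhibition there is scored as >100.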

Mucor mucedo [3] = assay: Antifungal activity against Mucor mucedo ATCC 7941 at <100 ug/ml at pH 5.6 after 20 h in absence of 10% beef serum
Candida albicans [4] = assay: Antifungal activity against Candida albicans ATCC 10231 at <100 ug/ml at pH 7 after 20 h in absence of 10% beef serum
Candida albicans [5] = assay: Antifungal activity against Candida albicans ATCC 10231 at <100 ug/ml at pH 5.6 after 20 h in absence of 10% beef serum
Aspergillus niger [6] = assay: Antifungal activity against Aspergillus niger ATCC 1004 at <100 ug/ml at pH 7 after 5 days in absence of 10% beef serum; assay type: functional, organism-based
Procedure, shortened: as §1

Mucor mucedo [7] = assay: Antifungal activity against Mucor mucedo ATCC 7941 at <100 ug/ml at pH 7 after 20 h in absence of 10% beef serum
Candida albicans [8] = assay: Antifungal activity against Candida albicans ATCC 10231 at <100 ug/ml at pH 7 after 20 h in presence of 10% beef serum
Candida albicans [9] = assay: Antifungal activity against Candida albicans ATCC 10231 at <100 ug/ml at pH 5.6 after 20 h in presence of 10% beef serum
Aspergillus niger [10] = assay: Antifungal activity against Aspergillus niger ATCC 1004 at <100 ug/ml at pH 5.6 after 5 days in presence of 10% beef serum; assay type: functional, organism-based
Procedure, shortened: as §1

Mucor mucedo [11] = assay: Antifungal activity against Mucor mucedo ATCC 7941 at <100 ug/ml at pH 5.6 after 20 h in presence of 10% beef serum
[12] = system: Trichophyton mentagrophytes; assay: Antifungal activity against Trichophyton mentagrophytes ATCC 9129 at <100 ug/ml at pH 5.6 after 5 days in presence of 10% beef serum; assay type: functional, organism-based
Procedure, shortened: as §1

[13] = system: Trichophyton mentagrophytes; assay: Antifungal activity against Trichophyton mentagrophytes ATCC 9129 at pH 5.6 after 5 days in absence of 10% beef serum; assay type: functional; conditions: Trichophyton mentagrophytes, ATCC 9129, 120 h; read-out: MIC
Procedure, shortened: as §1

[14] = system: Trichophyton mentagrophytes; assay: Antifungal activity against Trichophyton mentagrophytes ATCC 9129 at pH 7 after 5 days in absence of 10% beef serum; assay type: functional; conditions: Trichophyton mentagrophytes, ATCC 9129, 120 h; read-out: MIC
Procedure, shortened: as §1

Aspergillus niger [15] = assay: Antifungal activity against Aspergillus niger ATCC 1004 at <100 ug/ml at pH 5.6 after 5 days in absence of 10% beef serum; assay type: functional, organism-based
Procedure, shortened: as §1

[16] = system: Trichophyton mentagrophytes; assay: Antifungal activity against Trichophyton mentagrophytes ATCC 9129 at <100 ug/ml at pH 7 after 5 days in presence of 10% beef serum; assay type: functional, organism-based
Procedure, shortened: as §1

Candida albicans [17] = assay: Antifungal activity against Candida albicans ATCC 10231 at pH 5.6 after 20 h in presence of 10% beef serum; conditions: ATCC 10231, 20 h
Mucor mucedo [18] = assay: Antifungal activity against Mucor mucedo ATCC 7941 at pH 7 after 20 h in absence of 10% beef serum; conditions: ATCC 7941, 20 h
[19] = system: Trichophyton mentagrophytes; assay: Antifungal activity against Trichophyton mentagrophytes ATCC 9129 at pH 5.6 after 5 days in presence of 10% beef serum; assay type: functional; conditions: Trichophyton mentagrophytes, ATCC 9129, 120 h; read-out: MIC
Procedure, shortened: as §1

[20] = system: Trichophyton mentagrophytes; assay: Antifungal activity against Trichophyton mentagrophytes ATCC 9129 at pH 7 after 5 days in presence of 10% beef serum; assay type: functional; conditions: Trichophyton mentagrophytes, ATCC 9129, 120 h; read-out: MIC
Procedure, shortened: as §1

Candida albicans [21] = assay: Antifungal activity against Candida albicans ATCC 10231 at pH 7 after 20 h in presence of 10% beef serum; conditions: ATCC 10231, 20 h
Candida albicans [22] = assay: Antifungal activity against Candida albicans ATCC 10231 at pH 5.6 after 20 h in absence of 10% beef serum; conditions: ATCC 10231, 20 h
Mucor mucedo [23] = assay: Antifungal activity against Mucor mucedo ATCC 7941 at pH 5.6 after 20 h in absence of 10% beef serum; conditions: ATCC 7941, 20 h
Aspergillus niger [24] = assay: Antifungal activity against Aspergillus niger ATCC 1004 at pH 5.6 after 5 days in presence of 10% beef serum; assay type: functional; conditions: Aspergillus niger, ATCC 1004, 120 h; read-out: MIC
Procedure, shortened: as §1

Aspergillus niger [25] = assay: Antifungal activity against Aspergillus niger ATCC 1004 at pH 7 after 5 days in presence of 10% beef serum; assay type: functional; conditions: Aspergillus niger, ATCC 1004, 120 h; read-out: MIC
Procedure, shortened: as §1

Aspergillus niger [26] = assay: Antifungal activity against Aspergillus niger ATCC 1004 at pH 7 after 5 days in absence of 10% beef serum; assay type: functional; conditions: Aspergillus niger, ATCC 1004, 120 h; read-out: MIC
Procedure, shortened: as §1

Mucor mucedo [27] = assay: Antifungal activity against Mucor mucedo ATCC 7941 at pH 5.6 after 20 h in presence of 10% beef serum; conditions: ATCC 7941, 20 h
Mucor mucedo [28] = assay: Antifungal activity against Mucor mucedo ATCC 7941 at pH 7 after 20 h in presence of 10% beef serum; conditions: ATCC 7941, 20 h
Candida albicans [29] = assay: Antifungal activity against Candida albicans ATCC 10231 at pH 7 after 20 h in absence of 10% beef serum; conditions: ATCC 10231, 20 h
Aspergillus niger [30] = assay: Antifungal activity against Aspergillus niger ATCC 1004 at pH 5.6 after 5 days in absence of 10% beef serum; assay type: functional; conditions: Aspergillus niger, ATCC 1004, 120 h; read-out: MIC
Procedure, shortened: as §1

Compound	inhibition (Mucor mucedo [1])	inhibition (Aspergillus niger [2])	inhibition (Aspergillus niger [6])	inhibition (Aspergillus niger [10])	MIC [13]	MIC [14]	inhibition (Aspergillus niger [15])	MIC (Candida albicans [17])	MIC (Mucor mucedo [18])	MIC [19]	MIC [20]	MIC (Candida albicans [21])	MIC (Candida albicans [22])	MIC (Mucor mucedo [23])	MIC (Aspergillus niger [24])	MIC (Aspergillus niger [26])	MIC (Mucor mucedo [27])	MIC (Mucor mucedo [28])	MIC (Candida albicans [29])	MIC (Aspergillus niger [30])	other results
CCCCCOC(=O)/C=C/C(=O)OCCCCC	inactive	inactive	inactive	inactive	16 µg/mL (≈ 62.4 µM)	50 µg/mL (≈ 195 µM)	inactive														inhibition (Mucor mucedo [3]): inactive; inhibition (Candida albicans [4]): inactive; inhibition (Candida albicans [5]): inactive; inhibition (Mucor mucedo [7]): inactive; inhibition (Candida albicans [8]): inactive; inhibition (Candida albicans [9]): inactive; inhibition (Mucor mucedo [11]): inactive; inhibition [12]: inactive; inhibition [16]: inactive
COC(=O)/C=C(\Br)C(=O)OC					< 1 µg/mL	3 µg/mL (≈ 13.5 µM)		14 µg/mL	5 µg/mL (≈ 22.4 µM)	3 µg/mL	9 µg/mL	20 µg/mL	12 µg/mL (≈ 53.8 µM)	3 µg/mL (≈ 13.5 µM)	16 µg/mL	18 µg/mL (≈ 80.7 µM)	4 µg/mL	14 µg/mL	18 µg/mL (≈ 80.7 µM)	14 µg/mL (≈ 62.8 µM)	MIC (Aspergillus niger [25]): 20 µg/mL
CCCOC(=O)[C@@H](F)[C@@H](Br)C(=O)OCCC (relative stereo)					< 1 µg/mL	2 µg/mL (≈ 6.69 µM)		5 µg/mL	3 µg/mL (≈ 10 µM)	5 µg/mL	14 µg/mL	14 µg/mL	3 µg/mL (≈ 10 µM)	< 1 µg/mL	18 µg/mL	40 µg/mL (≈ 134 µM)	14 µg/mL	14 µg/mL	4 µg/mL (≈ 13.4 µM)	18 µg/mL (≈ 60.2 µM)	MIC (Aspergillus niger [25]): 60 µg/mL
CCCCCOC(=O)[C@H](F)[C@@H](Br)C(=O)OCCCCC (relative stereo)	inactive	inactive	inactive	inactive	12 µg/mL (≈ 33.8 µM)	40 µg/mL (≈ 113 µM)	inactive														inhibition (Mucor mucedo [3]): inactive; inhibition (Candida albicans [4]): inactive; inhibition (Candida albicans [5]): inactive; inhibition (Mucor mucedo [7]): inactive; inhibition (Candida albicans [8]): inactive; inhibition (Candida albicans [9]): inactive; inhibition (Mucor mucedo [11]): inactive; inhibition [12]: inactive; inhibition [16]: inactive
COC(=O)/C=C(/Br)C(=O)OC		inactive	inactive	inactive	4 µg/mL (≈ 17.9 µM)	7 µg/mL (≈ 31.4 µM)	inactive	80 µg/mL	40 µg/mL (≈ 179 µM)	5 µg/mL	14 µg/mL	90 µg/mL	90 µg/mL (≈ 404 µM)	10 µg/mL (≈ 44.8 µM)			40 µg/mL	40 µg/mL	90 µg/mL (≈ 404 µM)		
COC(=O)/C=C(\F)C(=O)OC		inactive			< 1 µg/mL	8 µg/mL (≈ 49.3 µM)		6 µg/mL	4 µg/mL (≈ 24.7 µM)	4 µg/mL	40 µg/mL	40 µg/mL	4 µg/mL (≈ 24.7 µM)	< 1 µg/mL	50 µg/mL	60 µg/mL (≈ 370 µM)	2 µg/mL	6 µg/mL	20 µg/mL (≈ 123 µM)	20 µg/mL (≈ 123 µM)	
